Rows were chosen to be rich in hits. Some 5.6% of all compounds tested hit in one or more screens of this group.
UPR XBP1 act – adaptive UPR (XBP1) activation; CHO-XBP1 luciferase reporter, IRE1-XBP1 UPR activation, luminescence; percent of tunicamycin response, DMSO as zero; activation, % at 20 µM; actives 0.33% (n = 330,000); AID 463104;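 active = versus positive control, 20 µM dose yields 30% or more activation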;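 also: 100% = tunicamycin at 10 µg/mL and 0% = DMSO only wells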
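Material – CHO cell line with stable XBP1 luciferase reporter · Buffer or medium – F12 plus 10% FBS · Compound – single point, 20 µM final compound, 1% DMSO · Schedule – 16-18 h cell attachment at 37 °C, then 6 h compound exposure · Signal – Steady-Glo luminescence read · Benchmarks – high control tunicamycin 10 µg/mL final, low control DMSO vehicle only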
aDG glyco act – alpha-DG glycosylation activation | activation, % at 10 µM | AID 624168 | actives 0.22% (n = 360,000) | Pro5-aDG cells, alpha-DG glycosylation AlphaScreen (IIH6); 0% Pro5, 100% B10-LARGE cell signal;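 active = activation of at least 8% versus controls, or a plate z-score of at least 8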;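 also: Pro5 are CHO cells carrying HIG-tagged alpha-DG that lacks glycosylation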
CHOP UPR activ – apoptotic UPR (CHOP) activation | CHO-CHOP luciferase reporter, luminescence; percent of tunicamycin response over DMSO baseline | activation, % at 10 µM | actives 0.34% (n = 330,000) | AID 449763;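 active = at 10 µM dose, activation of 40% or more, normalized to positive control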;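 also: 100% = tunicamycin at 10 µg/mL and 0% = DMSO alone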
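measured by = luciferase luminescence | assay system = CHO-CHOP cells, stable luciferase reporter of PERK-eIF2a-CHOP signalling | amount = 500 reporter cells seeded per well | timing = 6 h compound exposure at 37 °C after overnight seeding | controls = positive tunicamycin 10 µg/mL, negative DMSO alone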
MPTP block – permeability transition pore inhibition | inhibition, % at 10 µM | isolated mouse mitochondria, Ca2+ swelling absorbance, 30 min | actives 1.4% (n = 360,000);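 active = inhibition of 50% or more, scaled per plate between neutral and stimulator controls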;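 also: 0% = DMSO wells given calcium and 100% = 1 mM EGTA wells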
CHOP inh – inhibitors of CHOP induction in ER stress response | CHO-K1 CHOP-promoter luciferase, tunicamycin-induced, 15-18 h | AID 2732 | inhibition, % at 10 µM | actives 3.8% (n = 220,000);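 active = compounds that reduced the stress-induced luciferase reporter signal by more than about 70% of percent inhibition, limit read from the data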;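 also: 0% = tunicamycin plus vehicle and 100% = wells without tunicamycin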
GRIN3A LBD mod – modulators (binders) of human NR3A ligand-binding domain; NR3A LBD differential scanning fluorimetry, Tm shift; 0% = protein alone, 100% = glycine-bound protein; Tm shift relative to glycine control, % at 25 µM; actives 2.5% (n = 340,000);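 active = melting temperature shift of at least 10% of the positive control shift, at one fixed dose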
UPR XBP1 confirm – adaptive UPR (XBP1) activation, confirmed; CHO-XBP1 IRE1-XBP1 luciferase reporter, luminescence; activation, % at 20 µM; AID 485299; shares compounds with UPR XBP1 act; actives 63% (n = 1,000);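 active = reporter signal at least 30% of the positive control's activation in two or more of four replicate wells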;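 also: plate controls were DMSO negative control for no effect and tunicamycin 10 µg/mL positive control for full effect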
* marks the source's active call; other numbers are inactive results; / = not tested or not shown.

SMILES	UPR XBP1 act	aDG glyco act	CHOP UPR activ	MPTP block	CHOP inh	GRIN3A LBD mod	UPR XBP1 confirm
Cc1ccc(NC(=O)CN2C(=O)NC(Cc3ccccc3)C2=O)c(Br)c1 (stereo not given)	0	0	1	0	37	0	/
COc1ccc(CNCCC2(Cc3ccccc3)CC(C)N(C)CC2C)cc1OC (stereo not given)	0	0	0	-2	-18	-1	/
CCCN1CCc2c(sc(NC(=O)c3ccc(S(=O)(=O)N(C)c4ccccc4)cc3)c2C(N)=O)C1	40*	2	3	3	/	4	5
CCc1nc(CNC(=O)C2CCC(=O)N(Cc3ccccc3F)C2)no1 (stereo not given)	-1	0	2	-2	/	-1	/
CCOC(=O)Nc1nc(-c2ccccc2)c(C(=O)c2ccccc2)s1	31*	0	0	-7	44	-1	12
CC(C)c1ncc(C(O)c2cccc3ccccc23)n1C (stereo not given)	-5	0	-1	-3	-11	-2	/
CC1CCc2cc(F)ccc2N1C(=O)c1ccncc1 (stereo not given)	-1	0	0	-1	17	2	/
CCc1nc(SCC(=O)c2ccc3c(c2)OCCO3)c2ccccc2n1	2	0	-2	4	-16	-11	/
Cc1cc(C)c(S(=O)(=O)Nc2ccc3c4c(cccc24)CC3)c(C)c1	30*	0	0	-3	59	-6	24
CN(C)CCCN(C(=O)c1cc(-c2cccs2)nc2ccccc12)c1nc2ccc(F)cc2s1	33*	6	5	0	/	4	40*
COc1ccc(CNc2nc(-c3ccccc3)nn2C(=O)c2ccc([N+](=O)[O-])cc2)cc1	33*	0	6	3	5	0	1
COc1ccccc1N=Cc1nc(-c2ccccc2)oc1OC(C)=O	2	0	-1	22	45	-1	/
O=c1c2ccccc2nc(CSc2nnnn2-c2ccccc2)n1-c1ccccc1Cl	52*	0	35	-3	71*	-3	22
CCOC(=O)c1c(-c2ccc(C)o2)csc1NC(=O)COC(=O)c1ccc(NC(N)=O)cc1	33*	0	9	5	49	-5	55*
CCOC(=O)c1[nH]c(C)c(C(=O)OCC(=O)Nc2sc3c(c2C#N)CCCCC3)c1C	63*	0	6	-1	84*	0	22
COc1ccc(C(O)c2ncc(-c3ccccc3)[nH]2)c(OC)c1 (stereo not given)	/	0	/	0	/	/	/
C=CCn1cc(C(=O)OCC)c(=O)c2cc(F)c(F)cc21	-1	0	1	2	34	0	/
NC1=CC(=O)C(=O)c2ccccc21	/	0	/	3	/	-1	/
O=C(C1CCN(S(=O)(=O)c2ccc(-n3cnnn3)cc2)CC1)N1CCCCC1	-4	0	2	-4	/	0	/
CC(=O)n1nc(-c2ccccc2)nc1NCc1cccs1	0	0	4	1	39	-1	/
CCOc1ccc(OCC(=O)N(CCC2=CCCCC2)c2c(N)n(Cc3ccccc3)c(=O)[nH]c2=O)cc1	31*	0	2	0	/	/	7
COc1cc2[nH]c3c(N4CCN(c5ccc(Cl)cc5)CC4)ncnc3c2cc1OC	39*	2	6	3	60	9	33*
O=C(COc1ccc(C(=O)NCCc2ccccc2)cc1)Nc1ccccc1	-3	0	0	-2	31	3	/
CC(NC(=O)c1ccco1)C(=O)OCC(=O)N1CCCCCC1 (stereo not given)	-1	0	-1	0	/	1	/
C=CCOc1ccc(-c2nc3c(c(=O)[nH]c(=O)n3CCCC)n2C)cc1Br	39*	0	4	2	/	1	26
SMILES	UPR XBP1 act	aDG glyco act	CHOP UPR activ	MPTP block	CHOP inh	GRIN3A LBD mod	UPR XBP1 confirm
O=C(O)c1ccc(/C=N\Nc2ccc(S(=O)(=O)N3CCOCC3)cc2[N+](=O)[O-])cc1	1	0	1	1	8	1	/
Cc1ccc2nc(/C(C#N)=C/c3ccc(O)c(O)c3)[nH]c2c1	43*	0	36	5	/	19*	33*
CCOc1ccccc1/C=N/NC(=O)C[n+]1ccccc1	1	0	0	-2	/	-3	/
COC(CC(=O)NNC(=S)Nc1ccc(Cl)cc1)OC	2	0	0	6	-17	1	/
COC(=O)c1ccccc1C(=O)c1c(C)cc(C)cc1C	/	0	/	-2	/	/	/
C=CCNC(=O)N1CCC(c2nc3ccccc3s2)CC1	-5	0	-2	1	/	1	/
Cc1nn(Cc2ccccc2)c(C)c1NC(=O)CSc1nc(C2CC2)nc2c1cnn2-c1ccccc1	202*	0	26	1	42	-1	333*
CCOc1ccc(NC(=S)NC(=O)/C=C/c2ccc(C)cc2)c([N+](=O)[O-])c1	213*	0	34	0	63	1	144*
COc1ccccc1OCC(=O)Sc1ccc(C)cc1	34*	0	7	-1	75*	7	19
Cc1ccccc1NC(=O)Nc1nnc(Cc2ccc([N+](=O)[O-])cc2)s1	73*	0	5	3	91*	-3	3
O=C(CC[C@H]1O[C@@H](n2ccc(=O)[nH]c2=O)[C@H](O)[C@@H]1O)N[C@H](Cc1ccccc1)C(=O)NCc1cccs1	/	0	/	0	/	/	/
OCCCn1c(C(CO)Nc2nc(-c3ccc(Cl)cc3)cs2)nc2ccccc21 (stereo not given)	1	0	0	0	/	-1	/
Oc1ccc(-c2nccs2)cc1	/	0	/	-2	/	-12	/
Cc1cc(N2O[C@]34C=C[C@]25C[C@@H](O)CC[C@]5(C)C3CC[C@]2(C)[C@@H]([C@H](C)/C=C/[C@H](C)C(C)C)CC[C@H]24)no1 (stereo not given in full)	41*	0	3	0	/	0	-1
COc1ccc(-c2csc(NC(=S)NC(=O)/C=C/c3ccco3)n2)cc1Br	202*	0	18	1	30	21*	201*
COc1ccc(-c2sc3cc4c(cc3c2C#CC2(N)CCCCC2)OCO4)cc1	34*	4	11	0	/	-5	15
COc1cc(-c2noc(C)c2C#Cc2ccccn2)cc(OC)c1OC	9	0	-1	1	/	5	/
C[C@@H]1C[C@H]2[C@@H]3CCC4=CC(=O)C=C[C@]4(C)[C@@]3(Cl)[C@@H](O)C[C@]2(C)[C@@]1(OC(=O)c1ccco1)C(=O)CCl	79*	0	6	-2	/	-1	58*
